UHRF1 binding: UHRF1 methyl-DNA binding inhibition; UHRF1 binding to methylated oligo, TR-FRET; inhibition, % at 4.4 µM; hit rate 0.75% among 370,000; AID 687016; in the data active = inhibition above about 21%;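 note: UHRF1 SRA domain binding a hemimethylated CpG hairpin DNA probe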
MBD2 inh: inhibitors of human MBD2 binding to methylated oligonucleotide. Q9UBB5. TR-FRET. inhibition, % at 4.4 µM. hit rate 0.31% among 370,000. AID 686964; in the data active = inhibition above about 13%
B2AR ag: human beta-2 adrenergic receptor agonism by FAP. Am2.2-beta2AR cells, FAP receptor internalization, flow cytometry. hit rate 0.43% among 340,000. AID 504454. P07550. response, % (no concentration beside the values);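 active = response above a set limit, near 3 SD of response in nonfluorescent compounds, cut at about 42% in these data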
Arrestin-AP2 inh: human beta-arrestin and AP2 interaction inhibition. FITC-arrestin peptide / GST-AP2 beads, flow cytometry; AP2 beta2 appendage carries R879A mutation. inhibition, % at 10 µM. hit rate 0.31% among 340,000;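 active = inhibition above a set limit, near 3 SD of compounds lacking own fluorescence, cut at about 54% in these data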
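System: GST-AP2 R879A glutathione beads. Medium: PBS with 0.05% Tween 20 and 0.1% BSA. Also added: FITC-arrestin peptide, 50 nM. Incubation: 12 min plus 1 h, RT. Measured by: high-throughput flow cytometry of beads, ex 488, em 535 nm. Evaluation: percent drop in bead-associated FITC signal.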
Rin1 Abl inh: inhibitors of human Rin1-Abl protein interaction; P00519+Q13671; TR-FRET Rin1/Abl binding, biochemical; inhibition, % at 7.35 µM; hit rate 0.4% among 360,000; in the data active = inhibition above about 5%, passing the limit was not always enough
ABHD5 PLIN5 PPI: inhibitors of human ABHD5-perilipin-5 interaction; Q00G26+Q8WTS1; inhibition, % at 4 µM; hit rate 0.78% among 360,000; Split G. princeps luciferase complementation, luminescence, 4 h; AID 602281;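 active = inhibition above the mean inhibition across every tested compound plus 3 SD, cut at about 22% in these data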
ABHD5-PLIN5 conf: confirmation of human ABHD5-PLIN5 interaction inhibitors | shares compounds with ABHD5 PLIN5 PPI | biochemical ABHD5-PLIN5 interaction, luminescence | inhibition, % at 4 µM | hit rate 67% among 2,200 | AID 651612; in the data active = inhibition above about 23%
HNF4 counter: HNF4 split-luciferase signal hit, counter-screen | AID 651674 | hit rate 77% among 2,200 | HNF4 dimerization, luminescence, biochemical | inhibition, % at 4 µM | shares compounds with ABHD5 PLIN5 PPI;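 active = mean inhibition across replicate wells exceeding the computed hit threshold, cut at about 13% in these data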;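 note: light from luciferase halves that rejoin when HNF4 fusion proteins dimerize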
Target sequence (P41235 whole entry, looked up, the tested form may be a part): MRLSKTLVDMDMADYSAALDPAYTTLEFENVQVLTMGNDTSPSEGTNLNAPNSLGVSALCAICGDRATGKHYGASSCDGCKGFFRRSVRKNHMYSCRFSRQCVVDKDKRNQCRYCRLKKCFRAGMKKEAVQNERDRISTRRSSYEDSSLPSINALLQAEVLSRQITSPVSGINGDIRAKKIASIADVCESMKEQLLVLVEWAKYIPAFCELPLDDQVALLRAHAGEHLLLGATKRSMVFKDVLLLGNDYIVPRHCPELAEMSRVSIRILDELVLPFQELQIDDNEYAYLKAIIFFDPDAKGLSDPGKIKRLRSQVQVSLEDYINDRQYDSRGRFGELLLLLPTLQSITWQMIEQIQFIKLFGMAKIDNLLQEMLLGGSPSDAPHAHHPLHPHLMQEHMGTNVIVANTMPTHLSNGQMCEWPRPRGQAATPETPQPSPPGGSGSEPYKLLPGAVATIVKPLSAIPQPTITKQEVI
Hits are given with their value; – = inactive; · = no result given; ! = not active in a repeat. Shown are actives, neighbours in structure and some others; about 2.5% of the full set was active somewhere.

SMILES	UHRF1 binding	MBD2 inh	B2AR ag	Arrestin-AP2 inh	Rin1 Abl inh	ABHD5 PLIN5 PPI	ABHD5-PLIN5 conf	HNF4 counter
C[C@H]1CN([C@@H](C)CO)C(=O)CCCn2cc(nn2)CO[C@@H]1CN(C)C(=O)c1ccc2ccn(C)c2c1	–	–	·	·	·	·	·	·
CC1(C)CC(=O)N(CC(=O)N2CCN(Cc3ccccc3)CC2)c2ccccc2S1(=O)=O	–	–	·	·	·	·	·	·
O=C(C[C@H]1C[C@H](C(=O)N2CCOCC2)[C@@]2(CCC3CCCC3)c3[nH]c4cc(-c5ccco5)ccc4c3CCN2C1=O)NCCc1ccccn1	–	–	–	–	–	23	–	17
CC(C)(C)c1ccc2c(c1)C(=O)c1ccccc1C2=O	–	–	–	–	–	–	·	·
C=CCc1cc(/C=C/c2nc(O)c([N+](=O)[O-])c(=O)[nH]2)cc(OC)c1O	–	–	–	–	–	27	42	32
Cc1cccc(N(C)S(=O)(=O)c2ccc(-c3cnc(C4CC4)o3)cc2)c1	–	–	–	–	–	–	·	·
CCCCC1Cc2[nH][nH]c(=O)c2C(c2ccc(Cl)cc2)O1 (stereo not drawn)	–	–	·	·	·	28	–	25
O=C1/C(=C\c2ccco2)CCC/C1=C\c1ccco1	56	19	–	–	–	49	56	82
CC(C)SC1=NC(C)(C)C=C(/C=C/c2ccc(Cl)cc2Cl)N1	–	–	–	–	–	39	25	31
COc1ccc(OC)c(C(c2c(O)nc(SC)[nH]c2=O)c2c(O)nc(SC)[nH]c2=O)c1	–	–	–	–	–	26.0	51.5	48.6
C#CCOCCOCCOCCNc1nc(N2CCN(C(=O)CCCCCCCCCCNC(=O)Cn3cc(C[C@@H](C)O)nn3)CC2)nc(N2CCN(C(=O)CCCCCCCCCCNC(=O)[C@H](CCCCN)n3cc(CCCC(=O)O)nn3)CC2)n1	–	–	–	–	–	36.0	–	13.5
CCSc1nnc(NC(=O)c2nc(S(=O)(=O)Cc3ccc(F)cc3)ncc2Cl)s1	–	–	–	–	–	24	80	49
COC(=O)c1cc(=O)n(-c2ccccc2)c(=Nc2ccccc2)s1	–	–	–	–	–	38	57	39
Cc1ccc(-c2cc(-c3ccccc3)c3c(N)c(S(C)(=O)=O)sc3n2)cc1	–	–	–	–	–	–	·	·
Cc1ccc(OCCNc2cc(N3CCN(CCO)CC3)ccc2[N+](=O)[O-])cc1C	–	–	–	–	–	31	–	14
C/C(=N/NC(=O)c1ccoc1C)c1cccs1	–	–	·	·	·	·	·	·
CCOC(=O)c1c(-c2ccc(C)o2)csc1NC(=O)COC(=O)c1cccs1	–	–	–	–	–	27	–	28
COC(=O)C[C@H]1CC[C@@H]2[C@@H](COc3ccc(NS(=O)(=O)c4ccccc4Cl)cc3C(=O)N2C)O1	–	–	·	·	·	·	·	·
CCc1nnc(NC(=O)c2nc(S(=O)(=O)Cc3cccc(C)c3)ncc2Cl)s1	–	–	–	–	–	33	82	49
COc1ccc(C2C(C(=O)N3CCN(C=O)CC3)CC(=O)N2c2ccc(OC)cc2)cc1 (stereo not drawn)	–	–	·	·	·	·	·	·
COc1cccc(/C=C/C(=O)c2ccc(NC3=NCCCS3)cc2)c1	–	–	–	–	–	44.8	73.8	63.2
O=C(Nc1ccc(Cl)cc1Cl)OC1CCC12CCC(c1ccccc1)CC2 (stereo not drawn)	–	–	·	·	·	·	·	·
C#CCOCCOCCOCCNc1nc(N2CCN(C(=O)CCCCCCCCCCNC(=O)[C@H]([C@@H](C)CC)n3cc(CCCCCN)nn3)CC2)nc(N2CCN(C(=O)CCCCCCCCCCNC(=O)[C@H](CCCCN)n3cc(CCCC(=O)O)nn3)CC2)n1	·	·	–	–	–	39.5	–	–
CC(=O)Oc1ccc(OC(C)=O)c2c1CC(C)=C(C)C2	–	–	–	–	–	30.6	32.5	23.9
CC1=CC(C)(C)Nc2ccc(OC(=O)CCN3C(=O)c4ccccc4C3=O)cc21	–	–	–	–	–	75.0	85.6	90.3
SMILES	UHRF1 binding	MBD2 inh	B2AR ag	Arrestin-AP2 inh	Rin1 Abl inh	ABHD5 PLIN5 PPI	ABHD5-PLIN5 conf	HNF4 counter
O=C(O)c1ccccc1Nc1cc(Cl)c2nonc2c1[N+](=O)[O-]	–	–	–	–	–	28.6	79.6	94.5
CCCCN(C(=O)c1cccc(-n2cccc2)c1)c1c(N)n(CCC)c(=O)[nH]c1=O	–	–	–	–	–	–	·	·
C[C@H](CCCCC1(C)OCCO1)CCC(=O)N(c1ccccc1)c1ccccc1	–	–	·	·	·	·	·	·
CC(C)(C=O)C1=CC(=O)c2ccccc2C1=O	–	–	66	–	–	34	81	103
Cc1nnnn1/C(=C\c1ccccc1)C(=O)OCC(=O)NC1CCCCC1	–	–	–	–	–	25	55	62
O=c1[nH][nH]c2c1[C@H](c1ccc(F)cc1)O[C@H](CCc1ccccc1)C2	–	–	·	·	·	27	–	36
CC(NC(=O)/C(C#N)=C/c1ccc(C(=O)O)cc1)c1ccccc1 (stereo not drawn)	–	–	–	–	–	24	47	30
O=C(OCc1cn(Cc2c(F)cccc2F)nn1)N1CCOCC1	–	–	·	·	·	·	·	·
O=C(O)c1ccccc1-c1c2cc(I)c(=O)c(I)c-2oc2c(I)c(O)c(I)cc12	–	–	–	–	–	30!	–	–
C#CCOCCOCCOCCNc1nc(N2CCN(C(=O)CCCCCCCCCCNC(=O)Cn3cc(C[C@@H](C)O)nn3)CC2)nc(N2CCN(C(=O)CCCCCCCCCCNC(=O)[C@H](CO)n3cc(CCCSC)nn3)CC2)n1	–	–	–	–	–	–	·	·
O=C(c1ccc(F)cc1)C(CN1CCOCC1)c1ccccc1 (stereo not drawn)	–	–	–	–	–	37.8	28.7	99.5
Cc1ccc(/C=[N+](\[O-])c2ccccc2C)o1	–	–	–	–	–	23.1	–	–
O=C(CSc1ncnc2sc3c(c12)CCCC3)Nc1ccc(Oc2ccccc2)cc1	–	–	·	·	·	·	·	·
O=[N+]([O-])c1c(Nc2ccc(O)cc2)cc(Cl)c2nonc12	–	–	80.9	–	–	57.9	82.7	100.7
O=C(Cn1c(=O)c2cccn2c2cccnc21)NCCCN1CCN(c2ccc(Cl)cc2)CC1	–	–	·	·	·	·	·	·
COc1cccc(-c2cnc3c(NC=O)cc(-c4ccccc4)cn23)c1	–	–	·	·	–	–	·	·
O=S1(=O)N[C@H](Cc2ccccc2)COc2cc(N3CCN(Cc4ccccc4F)CC3)ccc21	–	–	·	·	·	–	·	·
CN(C)c1ccc(C=c2c3ccccc3n3c2cc(-c2ccc(Cl)cc2)[n+]3C)cc1	–	–	–	–	–	–	·	·
COC(=O)c1ccc(Cn2ccc3ccc(-c4ccc5ccn(C(=O)c6ccccc6C)c5c4)cc32)cc1	–	–	·	·	·	·	·	·
CCOc1cc(/C=C\[N+](=O)[O-])ccc1OCC(=O)Nc1ccccc1C	·	·	112	–	–	55	96	102
COc1cccc(Cn2cc(COC(=O)NCCc3ccccc3)nn2)c1	–	–	·	·	·	·	·	·
COc1ccc(Cc2c(-c3ccccc3)nc3ccc(Cl)cn23)c(C)c1	–	–	·	·	–	–	·	·
O=C(CSc1nc(-c2ccccc2)cc(C(F)(F)F)n1)N1CCOCC1	–	–	–	–	–	–	·	·
